For orientation: EC50 means the concentration needed to bring the measured effect to its halfway point.

Our source for the EC50 and Activity values is ChEMBL document CHEMBL4312006, “A novel chalcone derivative as Nrf2 activator attenuates learning and memory impairment in a scopolamine-induced mouse model” (Eur J Med Chem, 2020).

One experiment has as its target Keap1/Nrf2 (Homo sapiens, UniProt Q14145+Q16236). The experiment can be described thus: Activation of NRF2 in human U2OS cells co-expressing Keap1 (unknown origin) assessed as induction of NRF2 translocation to nucleus incubated for 6 hrs by beta-galactosidase based chemiluminescent assay. It is filed as cell-based. A digest of the protocol: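 PathHunter U2OS cells engineered to co-express enzyme donor-tagged NRF2 and nuclear-localized enzyme acceptor; Nrf2 nuclear translocation reconstitutes β-galactosidase. Cells in 96-well plates exposed to a range of compound concentrations for 6 h at room temperature (20–23 °C), then 1 h with detection reagent in the dark; chemiluminescence (RLU) read. EC50 from concentration-response curve, mean ± SEM, triplicate.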

Experiment [1] deals with T1, Nuclear factor erythroid 2-related factor 2 (Mus musculus) (UniProt Q60795).
T1 sequence (whole entry): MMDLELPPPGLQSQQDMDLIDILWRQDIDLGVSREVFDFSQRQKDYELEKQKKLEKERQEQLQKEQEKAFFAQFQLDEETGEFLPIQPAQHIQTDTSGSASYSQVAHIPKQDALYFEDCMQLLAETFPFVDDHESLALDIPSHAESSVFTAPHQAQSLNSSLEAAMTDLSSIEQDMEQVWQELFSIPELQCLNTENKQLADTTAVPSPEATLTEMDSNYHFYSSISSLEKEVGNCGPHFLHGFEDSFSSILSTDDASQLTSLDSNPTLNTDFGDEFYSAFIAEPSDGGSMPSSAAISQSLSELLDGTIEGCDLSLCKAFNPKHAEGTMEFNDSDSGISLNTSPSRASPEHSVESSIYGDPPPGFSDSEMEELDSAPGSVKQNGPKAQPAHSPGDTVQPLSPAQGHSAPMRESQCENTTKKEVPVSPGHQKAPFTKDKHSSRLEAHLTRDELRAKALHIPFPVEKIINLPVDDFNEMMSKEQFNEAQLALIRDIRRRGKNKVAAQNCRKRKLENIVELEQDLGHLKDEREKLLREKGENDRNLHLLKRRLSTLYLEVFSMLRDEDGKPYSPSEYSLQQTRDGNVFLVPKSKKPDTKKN
The experiment can be described thus: Activation of NRF2 in mouse BV2 cells assessed as upregulation of HO1 at 20 uM by ELISA relative to control. It counts as cell-based. A general note: In an ELISA, binding on a coated surface is turned into a signal by an enzyme label.

Counter-ions that a name gives are not always drawn. Some results are limits rather than exact numbers.

Sequence of Keap1/Nrf2 (Q16236 whole entry): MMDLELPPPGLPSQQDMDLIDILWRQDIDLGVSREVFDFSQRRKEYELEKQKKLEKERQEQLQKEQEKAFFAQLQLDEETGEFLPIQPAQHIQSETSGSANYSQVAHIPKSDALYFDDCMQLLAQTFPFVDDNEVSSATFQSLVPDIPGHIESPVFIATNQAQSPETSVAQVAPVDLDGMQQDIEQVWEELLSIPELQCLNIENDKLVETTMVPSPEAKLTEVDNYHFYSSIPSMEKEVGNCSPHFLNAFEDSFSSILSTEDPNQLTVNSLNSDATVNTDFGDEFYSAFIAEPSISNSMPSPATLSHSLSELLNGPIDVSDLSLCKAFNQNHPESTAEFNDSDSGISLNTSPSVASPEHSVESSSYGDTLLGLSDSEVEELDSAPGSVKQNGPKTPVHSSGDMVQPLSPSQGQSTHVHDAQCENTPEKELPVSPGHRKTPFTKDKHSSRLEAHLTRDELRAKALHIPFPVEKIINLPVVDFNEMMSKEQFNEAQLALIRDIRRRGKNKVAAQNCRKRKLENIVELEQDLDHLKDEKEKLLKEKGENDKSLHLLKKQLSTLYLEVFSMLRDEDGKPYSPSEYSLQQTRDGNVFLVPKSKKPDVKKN
Sequence of Keap1/Nrf2 (Q14145 whole entry): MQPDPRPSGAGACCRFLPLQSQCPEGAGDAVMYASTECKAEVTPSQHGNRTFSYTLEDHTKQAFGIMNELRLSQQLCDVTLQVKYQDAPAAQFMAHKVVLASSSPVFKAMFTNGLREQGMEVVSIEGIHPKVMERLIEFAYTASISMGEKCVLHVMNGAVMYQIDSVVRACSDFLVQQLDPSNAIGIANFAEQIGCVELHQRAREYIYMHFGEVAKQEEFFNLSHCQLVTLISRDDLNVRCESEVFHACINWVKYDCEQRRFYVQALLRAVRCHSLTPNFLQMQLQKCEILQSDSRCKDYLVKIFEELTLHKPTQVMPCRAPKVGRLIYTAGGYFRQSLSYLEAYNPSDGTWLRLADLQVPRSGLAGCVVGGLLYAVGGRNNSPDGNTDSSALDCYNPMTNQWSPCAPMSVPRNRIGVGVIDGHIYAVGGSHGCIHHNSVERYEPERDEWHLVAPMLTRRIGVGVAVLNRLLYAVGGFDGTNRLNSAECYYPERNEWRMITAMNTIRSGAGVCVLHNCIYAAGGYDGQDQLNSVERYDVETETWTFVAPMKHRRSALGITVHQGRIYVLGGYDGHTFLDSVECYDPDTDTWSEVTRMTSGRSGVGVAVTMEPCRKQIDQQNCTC

`COc1ccccc1/C=C/C(=O)c1ccc(OCC(=O)N(C)C)cc1`: the EC50 on Keap1/Nrf2 turned out to be 1.46 µM.

With `COc1ccc(/C=C/C(=O)c2ccc(OCCCN3CCOCC3)cc2)cc1`, the EC50 at Keap1/Nrf2 is 6.97 µM. Moreover, in experiment [1], the Activity came out at 166%.

Regarding `COc1ccccc1/C=C/C(=O)c1ccc(OCCCN2CCCC2)cc1`, the EC50 at Keap1/Nrf2 was 0.99 µM. Also, the Activity in experiment [1] was determined as 289%.

In the case of `O=C(/C=C/c1cccc(C(F)(F)F)c1)c1ccc(OCCCN2CCOCC2)cc1`, the EC50 on Keap1/Nrf2 was determined as 2.06 µM.

As for `O=C(/C=C/c1cccnc1)c1ccc(OCCCN2CCOCC2)cc1`, on Keap1/Nrf2, the EC50 was more than 5 µM.

On to `COc1ccccc1/C=C/C(=O)c1ccc(OCCCN2CCN(C)CC2)cc1`, for which the EC50 on Keap1/Nrf2 came to 3.33 µM. The Activity in experiment [1] is 217%.

For `CN1CCN(C(=O)COc2ccc(C(=O)/C=C/c3ccccc3)cc2)CC1`, the EC50 at Keap1/Nrf2 came to 1.8 µM.

For `COc1ccccc1/C=C/C(=O)c1ccc(OCCCN2CCOCC2)cc1`, the EC50 at Keap1/Nrf2 was 1.63 µM. In experiment [1], the Activity amounted to 345%.

As to `O=C(/C=C/c1ccccc1C(F)(F)F)c1ccc(OCCCN2CCCC2)cc1`, at Keap1/Nrf2, the EC50 was more than 1 µM.

Take `O=C(/C=C/c1ccccc1C(F)(F)F)c1ccc(OCC(=O)N2CCOCC2)cc1`: at Keap1/Nrf2, the half-maximal effective concentration (EC50) came to 1.06 µM.

For `CN(C)C(=O)COc1ccc(C(=O)/C=C/c2ccncc2)cc1`, the EC50 on Keap1/Nrf2 came to 1.36 µM.

As for `O=C(/C=C/c1ccccc1Cl)c1cccc(OCCCN2CCOCC2)c1`, the EC50 on Keap1/Nrf2 came to 2.84 µM.

Turning to `CN1CCN(C(=O)COc2ccc(C(=O)/C=C/c3ccccc3Cl)cc2)CC1`, the EC50 at Keap1/Nrf2 came out at 0.97 µM.

`O=C(/C=C/c1ccccn1)c1ccc(OCC(=O)N2CCOCC2)cc1`: on Keap1/Nrf2, the EC50 worked out at 1.23 µM.

On to `O=C(/C=C/c1ccccc1Cl)c1ccc(OCCCN2CCOCC2)cc1`, for which, at Keap1/Nrf2, the EC50 worked out at 2.42 µM.

Turning to `COc1ccccc1/C=C/C(=O)c1ccc(OCC(=O)N2CCOCC2)cc1`, the EC50 at Keap1/Nrf2 is 1.77 µM.

As for `O=C(/C=C/c1ccc(C(F)(F)F)cc1)c1ccc(OCCCN2CCOCC2)cc1`, the half-maximal effective concentration (EC50) on Keap1/Nrf2 amounted to 2.43 µM.

As for `CN1CCN(C(=O)COc2ccc(C(=O)/C=C/c3ccccc3F)cc2)CC1`, on Keap1/Nrf2, the EC50 amounted to 1.54 µM.

Take `COc1ccccc1/C=C/C(=O)c1cccc(OCCCN2CCOCC2)c1`: the EC50 at Keap1/Nrf2 stood at 1.72 µM. Further, the Activity in experiment [1] was less than 200%.

On to `O=C(/C=C/c1ccccc1Cl)c1ccc(OCCCN2CCCC2)cc1`, for which, on Keap1/Nrf2, the EC50 came to 1.39 µM.

`COc1cccc(/C=C/C(=O)c2ccc(OCCCN3CCOCC3)cc2)c1`: the EC50 at Keap1/Nrf2 stood at 2.58 µM.

Turning to `O=C(/C=C/c1ccccc1C(F)(F)F)c1cccc(OCCCN2CCOCC2)c1`, the EC50 on Keap1/Nrf2 came out at 2.3 µM.

Turning to `CN(C)C(=O)COc1ccc(C(=O)/C=C/c2ccccn2)cc1`, the EC50 on Keap1/Nrf2 amounted to 1.1 µM.

Consider `O=C(/C=C/c1ccccc1C(F)(F)F)c1ccc(OCCCN2CCOCC2)cc1`, for which the EC50 at Keap1/Nrf2 turned out to be 1.36 µM. Also, in experiment [1], the Activity worked out at 351%.

In the case of `COc1ccccc1/C=C/C(=O)c1ccccc1OCCCN1CCOCC1`, on Keap1/Nrf2, the EC50 worked out at 5.52 µM. Besides, the Activity in experiment [1] was determined as 146%.

In the case of `CN(C)C(=O)COc1ccc(C(=O)/C=C/c2ccccc2C(F)(F)F)cc1`, the EC50 on Keap1/Nrf2 came to 1.12 µM.

On to `O=C(/C=C/c1ccccn1)c1ccc(OCCCN2CCOCC2)cc1`, for which the EC50 on Keap1/Nrf2 is more than 5 µM. Besides, the Activity in experiment [1] was 112%.

With `COC(=O)/C=C/C(=O)OC` [DIMETHYL FUMARATE], at Keap1/Nrf2, the EC50 amounted to 5.11 µM.

Regarding `COc1ccccc1/C=C/C(=O)c1ccc(OCC(=O)N2CCN(C)CC2)cc1`, the EC50 on Keap1/Nrf2 is 1.91 µM.

With `CN(C)C(=O)COc1ccc(C(=O)/C=C/c2cccnc2)cc1`, the EC50 on Keap1/Nrf2 was 1.46 µM.
